# Screening data (PubChem)
# Autophagy HCS = autophagy modulators in MEF cells, primary screen, imaging, high-content, MEF GFP-LC3; MEF GFP-LC3 puncta imaging; test concentration mostly 10 µM; calls only at 10 µM (by protocol); actives 0.98% (n = 190,000);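 active = percentage of spot-positive cells more than 3 SD above its plate mean, without a fluorescence outlier flag or 80% toxicity; inconclusive = no clear call, values can overlap the other calls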;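 also: spot-positive cell cutoff set from DMSO-treated cells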
# Cl transport mod = KCC2 cotransporter modulators, thallium flux, primary screen, cell-based, HEK293 KCC2, FluoZin-2 fluorescence, MLSMR. actives 2.2% (n = 190,000). KCC2 cells, thallium flux FluoZin-2 fluorescence. B-score of Tl+ flux slope (higher = more flux/activation; lower = inhibition) at 10 µM;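 active = thallium flux slope and its plate-corrected score both differing from the plate sample mean at a set confidence after two filtering rounds, in either direction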;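 also: slope of fluorescence scaled to starting intensity during 10 to 20 s after thallium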
# Target sequence (Q9H2X9 whole entry, looked up): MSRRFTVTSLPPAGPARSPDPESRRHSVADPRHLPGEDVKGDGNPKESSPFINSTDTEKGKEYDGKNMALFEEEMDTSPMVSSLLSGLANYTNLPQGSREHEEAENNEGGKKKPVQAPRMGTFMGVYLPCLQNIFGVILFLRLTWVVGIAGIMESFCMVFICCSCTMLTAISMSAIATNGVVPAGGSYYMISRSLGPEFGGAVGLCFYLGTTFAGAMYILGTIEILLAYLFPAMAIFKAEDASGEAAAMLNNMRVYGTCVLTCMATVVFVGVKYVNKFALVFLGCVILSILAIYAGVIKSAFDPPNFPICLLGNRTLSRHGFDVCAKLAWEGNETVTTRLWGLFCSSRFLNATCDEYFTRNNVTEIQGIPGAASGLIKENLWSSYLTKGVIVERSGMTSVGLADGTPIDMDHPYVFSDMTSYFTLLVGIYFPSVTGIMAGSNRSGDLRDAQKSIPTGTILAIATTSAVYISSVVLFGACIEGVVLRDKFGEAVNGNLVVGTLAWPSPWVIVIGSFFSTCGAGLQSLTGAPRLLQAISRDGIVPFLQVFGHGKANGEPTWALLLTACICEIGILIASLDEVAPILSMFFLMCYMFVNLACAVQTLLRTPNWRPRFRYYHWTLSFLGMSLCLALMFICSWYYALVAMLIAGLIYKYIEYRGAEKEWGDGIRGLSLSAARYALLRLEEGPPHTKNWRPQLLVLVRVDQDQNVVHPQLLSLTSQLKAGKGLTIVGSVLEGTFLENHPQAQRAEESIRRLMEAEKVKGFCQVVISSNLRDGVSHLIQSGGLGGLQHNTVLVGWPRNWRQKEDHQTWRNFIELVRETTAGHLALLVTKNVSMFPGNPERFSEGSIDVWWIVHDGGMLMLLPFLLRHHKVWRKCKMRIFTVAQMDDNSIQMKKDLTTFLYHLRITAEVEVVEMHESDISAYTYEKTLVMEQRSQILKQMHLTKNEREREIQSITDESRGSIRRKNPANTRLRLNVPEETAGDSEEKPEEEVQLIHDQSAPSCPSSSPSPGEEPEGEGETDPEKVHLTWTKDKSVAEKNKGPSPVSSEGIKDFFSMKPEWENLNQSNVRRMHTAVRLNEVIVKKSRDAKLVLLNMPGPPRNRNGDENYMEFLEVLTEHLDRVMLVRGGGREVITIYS
# WT yeast gro inh = growth inhibition of WT strain, primary screen, mitochondrial fusion inhibitor project, WT and mutant strains, chemical genetic; mitochondrial fusion phenotypic screen; inhibition, % at 10 µM; actives 2.1% (n = 190,000); in the data active = inhibition above about 58%; tested in S. cerevisiae
# Ins promoter up = insulin promoter activators in MIN6 cells, imaging, high-content screening, mouse beta cells. AID 1625, 2009. MIN6 insulin promoter-GFP reporter; active compounds read high. z-score at 5 µM. actives 0.3% (n = 190,000);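 active = z-score above 3 at 5 µM with at least 500 cells counted in the well; inconclusive = wells under 500 cells, flagged as cytotoxic or low count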
# Rad51 HR inh = human RAD51 strand exchange inhibitors, primary screen, biochemical, fluorescence; DNA repair protein RAD51 homolog 1 (Homo sapiens), Q06609; hRad51 DNA strand exchange, fluorescence dequenching; inhibition, % at 10 µM; actives 0.085% (n = 200,000); AID 1385, 2008;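 active = inhibition above 40% at the single screening dose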;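 also: 0% = DMSO control wells and 100% = blanks with heterologous ssDNA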
#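 System: human Rad51 nucleoprotein filaments preassembled on unlabelled ssDNA. Reagent: labelled 47-mer dsDNA for strand exchange. Schedule: 30-min compound preincubation and 15-min exchange, both room temperature. Measured by: FRET fluorescence dequenching, excitation 485 nm, emission 520 nm. Read-out: Fluorescence-based percent inhibition, control- and blank-normalised. Benchmarks: plate controls and plate blanks.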
# SKKanGAS inh = S. pyogenes SKKanGAS growth inhibitors in kanamycin, primary screen, streptokinase expression inhibitor project, SKKanGAS strain, BacTiter-Glo luminescence | 6 h | inhibition, % at 7.5 µM | actives 1.3% (n = 300,000) | AID 1662, 2009;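 active = mean replicate score, as percent of positive control median, at least 50; inconclusive = mean below 50 but one replicate at or above 50; inactive = mean and every replicate below 50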;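 also: strain carries kanamycin resistance gene driven by streptokinase promoter and grows in 40 µg/ml kanamycin; loss of luminescence reflects streptokinase promoter inhibition or plain growth inhibition; 0% = median of DMSO wells and 100% = positive control at its reference dose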
# KCC2 secondary = KCC2 modulators in sodium-free buffer, confirmation, cell-based, HEK293 KCC2, thallium flux, secondary assay | shares compounds with Cl transport mod | FluoZin2 fluorescence; active compounds read high | normalised thallium flux (F/F0 slope) at 10 µM | actives 15% (n = 3,700) | AID 1713, 2009;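 active = thallium flux slope above the same plate's solvent-only control mean plus 3 SD; inconclusive = the two replicate wells disagree; inactive = no significant difference from solvent-only control wells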
# KCC2 bumet counter = thallium flux persisting under bumetanide in KCC2 cells, confirmation, counter-screen for KCC2 modulator project, cell-based, HEK293 KCC2, FluoZin2, secondary assay 3; actives 49% (n = 3,700); AID 1714, 2009; normalized thallium flux at 10 µM; HEK293-KCC2 + bumetanide/ouabain; active compounds read high; shares compounds with Cl transport mod;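 active = thallium entry rate above the same plate's blocked-transporter control wells by more than 3 SD; inconclusive = the two repeat wells disagree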;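 also: raw slope of fluorescence over initial fluorescence between 10 and 20 s after thallium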
# KCC2 sec2 = KCC2 modulators without ouabain present, confirmation, cell-based, HEK293 KCC2, thallium flux, FluoZin2, secondary assay 2; shares compounds with Cl transport mod; thallium flux FluoZin2 fluorescence; actives lie on both sides; F/F0 rise rate, 10–20 s post-thallium; normalized thallium flux at 10 µM; actives 23% (n = 3,700);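 active = thallium flux slope more than 3 SD above or below the plate's solvent-only control mean, mostly below; inconclusive = the two repeat wells disagreed; inactive = no significant shift from solvent-only controls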;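 also: raw slope with 0.1% DMSO as baseline and bumetanide as block control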
# HEK counter1 = thallium flux modulation in parental HEK cells, confirmation, counter-screen for KCC2 modulator project, cell-based, counterscreen 1. shares compounds with Cl transport mod. HEK293 parental cells, thallium flux FluoZin2, ouabain; baseline-ratio fluorescence slope, 10–20 s after thallium. thallium flux rate (normalised fluorescence) at 10 µM. actives 46% (n = 3,700). AID 1716, 2009;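 active = thallium flux rate significantly above the same plate's solvent-only control wells, beyond their mean plus 3 SD; inconclusive = the two replicate wells gave conflicting results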
# KCC2 ouabain = KCC2 inhibitors and activators, ouabain retest, confirmation, HEK-KCC2 cells. shares compounds with Cl transport mod. actives 48% (n = 3,700). raw Tl+ flux slope (below DMSO = inhibition, above = activation) at 10 µM. HEK293-KCC2, thallium flux FluoZin2 fluorescence; bidirectional: low = inhibitor, high = activator. AID 1717, 2009;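 active = thallium flux slope beyond 3 SD from same-plate DMSO control mean in most replicates, usually higher, sometimes lower; inconclusive = repeat tests gave conflicting results; inactive = no significant difference from controls in most replicates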;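 also: slope of initial-normalized fluorescence between seconds 10 and 20 after thallium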
# HEK293 Tl flux2 = native HEK Tl+ uptake effects, second counter-screen – HEK cells, counterscreen 2, counter-screen for KCC2 modulator project, confirmation. shares compounds with Cl transport mod. HEK293 parental, thallium flux FluoZin-2 fluorescence slope. thallium flux slope at 10 µM. actives 33% (n = 3,700);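 active = thallium flux slope above the same plate's solvent-control mean plus 3 SD in both duplicate wells; inconclusive = duplicate wells that disagreed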;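 also: run without ouabain in cells lacking the KCC2 cotransporter; slope of fluorescence scaled to its starting value between 10 and 20 s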
# * = called active by the depositor; i = inactive; ? = inconclusive; . = no result shown. Shown are actives, neighbours in structure and some others; about 4.2% of the full set was active somewhere.
SMILES,Autophagy HCS,Cl transport mod,WT yeast gro inh,Ins promoter up,Rad51 HR inh,SKKanGAS inh,KCC2 secondary,KCC2 bumet counter,KCC2 sec2,HEK counter1,KCC2 ouabain,HEK293 Tl flux2
S=c1[nH]c2ccc(Cl)cc2[nH]1,i,0.34,-20,.,5,-3,.,.,.,.,.,.
CCOC(=O)C1(Cc2ccc(Cl)cc2)CCN(C(=O)CCc2ccncc2)CC1,i,-0.083,20,0.89,.,-11,.,.,.,.,.,.
O=c1cc(-c2ccccc2)nc(SCc2ccc(F)cc2)[nH]1,i,3.9*,-1,.,.,-18,0.0065,0.0048,0.027,0.0075,0.018,0.0099
CC(C)NC(=O)c1onc(CSc2ccc(Cl)cc2)c1C(=O)O,i,-0.83,-11,-0.39,1,12,.,.,.,.,.,.
CCN(CC)C(=S)SCC(=O)Nc1ncc2c(n1)CC(C)(C)CC2=O,.,5.6*,.,-0.34,.,13,0.0058,0.0049,0.031,0.0075,0.019,0.011
CCCC(=O)NC(c1ccc2c(c1)OCO2)c1cc(Cl)c2cccnc2c1O (centres undefined),i,4.1*,-26,0.04,0,62*,0.0076,0.0057,0.03,0.0067,0.02,0.0086
CN(c1ccccc1)c1ccc(/C=C(\CCC(=O)O)c2nc3ccccc3s2)cc1[N+](=O)[O-],i,-6.9*,24,-0.14,5,-9,0.0053,0.0047,0.021*,0.0069,0.012*,0.0098
O=C(O)/C=C/c1ccc(S(=O)(=O)NCc2cccnc2)cc1,.,3.8*,.,-1.3,3,-4,0.015,0.0045,0.029,0.0072,0.016,0.011
O=C(CCn1cnc(-c2ccccc2)c1-c1ccccc1)N/N=C/c1ccc(O)cc1,i,-0.37,1,0.13,9,13,.,.,.,.,.,.
OCc1ccc(O)c2ncccc12,i,0.13,7,?,1,5,.,.,.,.,.,.
COc1ccc(CCn2c(O)cc3nn(-c4nc5ccccc5s4)c(=O)c-3c2C)cc1,.,3.7*,.,2,.,22,0.007,0.0077*,0.03,0.01*,0.021,?
COc1cc(C(=S)N2CCCC2)cc(OC)c1O,i,-3.6*,3,1.3,5,.,0.0099,0.0059,0.036,0.0072,0.023,0.0099
